# Screens: PubChem BioAssay, Sanford-Burnham Center for Chemical Genomics
# SENP1 FRET inh: SENP1 (human) catalytic domain inhibition | Q9P0U3 | recombinant SENP1 catalytic domain, CyPet-SUMO1-YPet FRET cleavage | inhibition, % at 10 µM | hit rate 0.21% among 360,000 | AID 624204;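 active = inhibition at least 30% at 10 µM, raw YFP signal under a set limit, fluorescence ratio 0.5 to 1.5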;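 also: 0% = enzyme with DMSO and 100% = no enzyme wells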
# Target sequence (Q9P0U3 419-644 limits assumed): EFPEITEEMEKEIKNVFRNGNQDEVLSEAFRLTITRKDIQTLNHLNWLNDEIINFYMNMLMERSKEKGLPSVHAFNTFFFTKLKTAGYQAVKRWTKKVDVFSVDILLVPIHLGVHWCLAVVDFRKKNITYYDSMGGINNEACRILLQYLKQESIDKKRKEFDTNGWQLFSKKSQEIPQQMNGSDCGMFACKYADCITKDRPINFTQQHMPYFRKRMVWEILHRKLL
#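 Material: hSENP1 catalytic domain, recombinant; medium: Tris pH 8 with BME, BSA, NP40 and catalase; compound: single concentration of 10 µM compound, 0.5% DMSO final; technique: FRET read of cyan and yellow fluorescence; timing: 50 min enzyme reaction, room temperature, light-protected; reagent: SFCypet-SUMO1-SFYpet substrate at 25 nM; control set: no-enzyme low, enzyme-DMSO high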
# SENP6 block: blocks the human protease SENP6 | Q9GZR1 | Recombinant SENP6 catalytic domain, aminoluciferin luminescence | hit rate 1.8% among 330,000 | AID 2599 | inhibition, % at 10 µM;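 active = inhibition above about 50% at the single tested dose, limit read from the data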;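 also: plate controls were DMSO wells with enzyme for no effect and DMSO wells lacking enzyme for full effect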
# SENP8 block-1: inhibitors of human SENP8 protease; inhibition, % at 20 µM; AID 602440; recombinant SENP8, Nedd8 substrate fluorescence; hit rate 0.64% among 360,000; in the data active = inhibition mostly above about 40%, no sharp cut-off; inactive = mostly below about 27%
# Target sequence (Q96LD8 whole entry, looked up): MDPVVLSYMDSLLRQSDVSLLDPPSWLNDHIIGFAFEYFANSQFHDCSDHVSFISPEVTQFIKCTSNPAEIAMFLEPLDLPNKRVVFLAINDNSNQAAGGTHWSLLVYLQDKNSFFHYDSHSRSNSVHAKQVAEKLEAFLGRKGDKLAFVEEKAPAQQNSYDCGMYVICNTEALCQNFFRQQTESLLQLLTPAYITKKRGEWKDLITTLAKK
# SENP8 block-2: inhibitors of human SENP8 protease | Q96LD8 | purified SENP8, Z-RLRGG-aminoluciferin cleavage, luminescence | inhibition, % at 10 µM | hit rate 1.2% among 330,000 | AID 2540; in the data active = inhibition above about 50%
# Apaf-1 inh: human Apaf-1 inhibition | O14727 | reconstituted apoptosome caspase-3 activity, DEVD-Rh110 fluorescence | inhibition, % at 20 µM | hit rate 0.71% among 330,000 | AID 489030; active = inhibition of at least 40% at 20 µM;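 also: plate controls were DMSO wells for no effect and DEVD-CHO caspase inhibitor wells for full effect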
#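 Assay system: Apoptosome proteins | Medium: pH 7.5 Hepes buffer with CHAPS, BSA, DTT | Also added: Cytochrome c and DEVD-Rh110 substrate | Times: 30 min plus 50 min, RT | Detection: Rhodamine 110 fluorescence at Ex 480/Em 540 nm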
# SENP7 inh: inhibitors of human SENP7 protease; hit rate 1.5% among 330,000; inhibition, % at 5 µM; recombinant SENP7, Z-RLRGG-aminoluciferin luminescence, 40 min;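 active = inhibition above about 50% at the single test dose, limit read from the data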;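 also: plate controls were DMSO with enzyme for no effect and no enzyme buffer wells for full effect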
# Apaf-1 inh conf: Apaf-1 inhibition, single-dose confirmed; shares compounds with Apaf-1 inh; reconstituted apoptosome, caspase-3 DEVD-Rh110 fluorescence; inhibition, % at 20 µM; hit rate 25% among 1,800; AID 504614;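 active = mean inhibition of at least 40% at 20 µM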;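 also: plate controls were DMSO wells for no effect and DEVD-CHO caspase inhibitor control wells for full effect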
# Rh110 interf inh: counter-screen for Apaf-1 inhibitors: fluorescence interference. Rh110 fluorescence interference, quenched caspase reaction. activation (fluorescence interference), % at 20 µM. shares compounds with Apaf-1 inh. 1,800 tested, under 10 active;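 active = signal rise of 40% or more at 20 µM, treated as a fluorescence artifact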
# Apaf1 inh interf: shows fluorescence interference in the Apaf-1 inhibitor assay format; shares compounds with Apaf-1 inh; AID 588538; IC50, µM; 460 tested, under 10 active; fluorescence interference counterscreen, Apaf-1 assay format; call rule not given here
# Numbers without * were called inactive; i = inactive; . = no result given. Rows were chosen to be rich in hits. Some 2.9% of all compounds tested hit in one or more screens of this group.
SMILES,SENP1 FRET inh,SENP6 block,SENP8 block-1,SENP8 block-2,Apaf-1 inh,SENP7 inh,Apaf-1 inh conf,Rh110 interf inh,others
CCCCCc1cc(=O)oc2c(C(CCN3CCCCC3)c3ccc4c(c3)OCO4)c(OC)cc(OC)c12 (stereo unspecified),-1.6,-9.0,-168.6,-17.5,65.9*,-1.5,38.9,18.4,
CC(C)C[C@@H]1Cc2[nH][nH]c(=O)c2[C@H](C(C)C)O1,-1.0,.,8.7,.,.,.,.,.,
CCOc1cc(/C=C2\C(=O)N(CCC#N)N=C2C)ccc1OCC(N)=O,3.9,-6.4,23.4,0.7,57.8*,15.9,3.6,-9.5,
CCC(=O)c1ccc(OCC(=O)OCC(=O)NCC2CCCO2)cc1 (stereo unspecified),-0.7,6.0,13.1,5.5,-3.6,7.0,.,.,
COc1ccc(NS(=O)(=O)c2cccc(C(=O)N3CCCCCCC3)c2)cc1,1.6,4.4,-0.7,-1.6,45.2*,3.3,38.8,17.4,
O=C(CC[C@H]1O[C@@H](n2cnc3c(NC(=O)c4ccccc4)ncnc32)[C@H](O)[C@@H]1O)NCCCN1CCCC1=O,-0.7,.,13.2,.,.,.,.,.,
O=C(Cc1ccccc1Cl)NC1(O)C(=O)c2ccccc2C1=O,2.3,37.9,67.3*,12.2,88.8*,4.0,64.7*,1.2,Apaf1 inh interf=>100
COc1ccc(OC)c(S(=O)(=O)NC(=O)C2(C)CCN2C(=O)c2ccco2)c1 (stereo unspecified),-0.6,.,12.4,.,.,.,.,.,
CCC1CCc2sc(C(=O)NCC(c3ccccc3OC)N3CCCC3)cc2C1 (stereo unspecified),0.3,6.2,14.3,-3.5,49.3*,3.3,16.6,11.5,
Cc1c(CCOC(=O)C2C3CC4CC(C3)CC2C4)sc[n+]1CC(=O)c1ccc(Br)cc1 (stereo unspecified),-5.2,-19.5,10.8,-12.3,50.2*,3.3,32.4,5.8,
COc1ccccc1C(CNC(=O)c1cccc(S(=O)(=O)Nc2ccc(C)cc2)c1)N(C)C (stereo unspecified),-1.8,-1.6,-1.1,3.7,46.1*,1.8,28.0,7.1,
c1ccc(CNc2nc(NCc3ccccc3)c3ccccc3n2)cc1,3.4,-40.9,-477.4,-21.7,65.9*,9.0,5.8,-0.3,
CC[C@@H](C)[C@@H]1CN([C@@H](CN2CCC[C@H]2CN2C(N)=NC[C@@H]2Cc2ccccc2)C(C)C)C(=N)N1CCCC1CCCC1,-1.8,-18.1,16.4,4.8,63.1*,-0.7,13.3,10.8,
COc1ccc(-c2nc(-c3ccccc3)nc(N3CCN(C)CC3)c2C#N)cc1,3.4,-6.2,17.1,-4.4,41.2*,1.9,13.3,3.7,
CC1CN(Cc2c(O)ccc3c2oc(=O)c2ccccc23)CC(C)O1 (stereo unspecified),5.2,15.6,-113.6,-2.6,44.3*,-2.9,36.7,6.9,
O=C(CN1CCN(CC(=O)Nc2cccc(F)c2)CC1)NCC1(N2CCOCC2)CCCCC1,-2.2,-12.9,16.5,1.0,3.0,-0.7,.,.,
O=C1C=C(O)c2c(O)cccc2C1=O,.,43.4,.,5.7,19.7,8.7,.,.,
O=C(COC(=O)c1ccc(Cl)nc1)NC1CCCc2ccccc21 (stereo unspecified),-3.7,-2.3,6.0,-13.5,0.4,5.7,.,.,
Cc1ccc(Oc2nc(CN3CCOCC3)nc3sc4c(c23)CCC(C)C4)cc1 (stereo unspecified),-1.5,-13.2,-3.7,-5.4,40.5*,5.7,21.1,13.7,
C/C(=N\NC(=O)CSCc1ccccc1Br)c1cccc([N+](=O)[O-])c1,-0.6,-5.8,17.1,-4.8,-12.7,-9.2,.,.,
CCOC(=O)N(C)c1c(CC)nc2c(OCc3ccc(Cl)cc3Cl)cccn12,-1.4,.,15.7,.,.,.,.,.,
O=[N+]([O-])c1ccc(O)c(/C=N/Nc2nn[nH]n2)c1,4.3,0.9,6.8,0.2,9.0,-1.6,.,.,
Cc1cccc(CNc2ccc(S(=O)(=O)N3CCCCC3)cc2)c1,1.1,-4.0,21.0,4.6,6.9,0.7,.,.,
CC(=O)Nc1cc(NC(C)=O)cc(-c2nc3ccccc3[nH]2)c1,1.0,-7.3,-10.9,-5.2,2.0,-5.0,.,.,
COc1cc(OC)c2c(-c3ccccc3)cc(=O)oc2c1C(CCN1CCOCC1)c1ccc2c(c1)OCO2 (stereo unspecified),0.7,.,-40.6,.,42.1*,-2.3,9.1,-2.3,
SMILES,SENP1 FRET inh,SENP6 block,SENP8 block-1,SENP8 block-2,Apaf-1 inh,SENP7 inh,Apaf-1 inh conf,Rh110 interf inh,others
CC1(C)CC(=O)C=C(NCC(=O)O)C1,-20.4,12.6,7.0,-6.1,-7.8,-8.1,.,.,
CN(C)C(=O)c1ccc(NC(=O)COc2cccc(Oc3ccccc3)c2)cc1,-2.6,2.4,7.8,-4.2,61.1*,5.3,34.5,4.7,
CCOC(=O)C1CCCN(C(=S)NC(=O)c2cc(Br)ccc2Cl)C1 (stereo unspecified),-1.5,-0.1,19.0,2.6,-6.1,3.6,.,.,
Nc1ccc2nc(-c3ccccc3)c(-c3ccccc3)nc2c1,-32.4,21.3,-221.4,1.1,64.6*,11.5,28.5,6.9,
N#Cc1c(C(F)(F)F)cc(-c2ccccc2Cl)[nH]c1=O,-45.8,14.9,-279.8,-6.7,13.1,5.7,.,.,
COc1ccc(NC(=O)Nc2ccc(O)c3ccccc23)cc1,.,34.6,.,12.9,51.7*,11.6,16.1,-4.5,
COc1ccc(S(=O)(=O)NCc2cccnc2)cc1NC(=O)c1ccccc1C,-26.1,.,-10.8,.,.,.,.,.,
CCN1/C(=C/C(C)=C/c2sc3ccccc3[n+]2CC)Sc2ccccc21,-31.6,11.1,35.2,18.2,52.7*,-0.8,60.6*,29.6,Apaf1 inh interf=51.2*
CC[C@@]12C(=O)N(c3cccc(F)c3)C(=O)N1[C@H](c1ccc(Cl)cc1)[C@@H]1C(=O)N(C3CCCCC3)C(=O)[C@@H]12,-1.2,-3.7,12.0,-4.2,9.1,-4.2,.,.,
Cc1[nH]c2ccccc2c1N=Nc1ccccc1F,-3.0,-12.6,4.2,3.2,0.3,1.7,.,.,
COc1cccc(C(c2c(C)[nH]n(-c3ccccc3)c2=O)c2c(C)[nH]n(-c3ccccc3)c2=O)c1OC,1.6,15.2,73.4*,5.7,96.8*,39.4,30.5,6.3,
COc1ccccc1CCC(=O)Nc1ccc(S(=O)(=O)Nc2ncccn2)cc1,-17.7,.,-59.4,.,.,.,.,.,
COc1ccc(OC)c(C2=NOC(C(=O)Nc3ccc4c(c3)OCCO4)C2)c1 (stereo unspecified),1.5,9.1,-155.7,6.5,41.7*,2.8,5.5,0.7,
O=C(CCNC(=O)c1ccc(Cl)cc1)NCCCN1CCOCC1,-0.8,-11.0,0.3,0.4,48.1*,1.8,36.2,-2.9,
